According to ChEMBL document CHEMBL4024721, “C-2 (E)-4-(Styryl)aniline substituted diphenylpyrimidine derivatives (Sty-DPPYs) as specific kinase inhibitors targeting clinical resistance related EGFRT790M mutant” (Bioorg Med Chem, 2017):
pIC50: −log10 of the molar value.

Assays:
[1] = tested on: Epidermal growth factor receptor (Homo sapiens), P00533 [L858R,T790M]; assay: Potency index, ratio of gefitinib IC50 to test compound IC50 for recombinant human EGFR T790M/L858R double mutant (695 to end residues)
[2] = tested on: A-431; assay: Antiproliferative activity against human A431 cells harboring wild type EGFR assessed as decrease in cell viability after 72 hrs by MTT assay; type: ADME, cell-based; conditions: A-431, 72 h
[3] = target: Epidermal growth factor receptor (Homo sapiens, UniProt P00533, L858R/T790M)
[4] = tested on: NCI-H1975; assay: Antiproliferative activity against human NCI-H1975 cells harboring EGFR T790M/L858R double mutant assessed as decrease in cell viability after 72 hrs by MTT assay; type: functional, cell-based; conditions: NCI-H1975, 72 h
[5] = Antiproliferative activity against NHBE cells assessed as decrease in cell viability after 72 hrs by MTT assay; type: ADME, cell-based; conditions: Homo sapiens
[6] = tested on: HCC827; assay: Antiproliferative activity against human HCC827 cells harboring EGFR del E746 to A750 mutant assessed as decrease in cell viability after 72 hrs by MTT assay; type: functional, cell-based; conditions: HCC827, 72 h
[7] = tested on: A549; assay: Antiproliferative activity against human A549 cells harboring EGFR K-ras mutant assessed as decrease in cell viability after 72 hrs by MTT assay; type: functional, cell-based; conditions: A549, 72 h
[8] = target: Epidermal growth factor receptor (Homo sapiens, UniProt P00533); type: ADME
[9] = tested on: NCI-H1975; assay: Induction of apoptosis in human NCI-H1975 cells harboring EGFR T790M/L858R double mutant assessed as viable cells at 8 uM after 72 hrs by annexin V/FITC staining-based flow cytometric method relative to control; type: functional; conditions: NCI-H1975, 72 h, read-out: Activity
Summary of the method: (§1)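 H1975 cells (ATCC), grown as monolayers at 37 °C in humidified 5% CO2, were incubated with compound at the indicated concentrations for 72 h. They were then stained with annexin V/FITC and analysed by flow cytometry. The data shown come from one representative experiment.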

[10] = tested on: NCI-H1975; assay: Induction of apoptosis in human NCI-H1975 cells harboring EGFR T790M/L858R double mutant assessed as viable cells at 1 uM after 72 hrs by annexin V/FITC staining-based flow cytometric method relative to control; type: functional; conditions: NCI-H1975, 72 h, read-out: Activity; summary of the method: as §1
[11] = tested on: NCI-H1975; assay: Induction of apoptosis in human NCI-H1975 cells harboring EGFR T790M/L858R double mutant after 72 hrs by annexin V/FITC staining-based flow cytometric method; type: functional, cell-based; summary of the method: as §1
[12] = tested on: NCI-H1975; assay: Induction of apoptosis in human NCI-H1975 cells harboring EGFR T790M/L858R double mutant assessed as early apoptotic cells at 8 uM after 72 hrs by annexin V/FITC staining-based flow cytometric method relative to control; type: functional; summary of the method: as §1
[13] = tested on: NCI-H1975; assay: Induction of apoptosis in human NCI-H1975 cells harboring EGFR T790M/L858R double mutant assessed as necrotic cells at 1 uM after 72 hrs by annexin V/FITC staining-based flow cytometric method relative to control; type: functional; summary of the method: as §1
[14] = tested on: NCI-H1975; assay: Induction of apoptosis in human NCI-H1975 cells harboring EGFR T790M/L858R double mutant assessed as late apoptotic cells at 1 uM after 72 hrs by annexin V/FITC staining-based flow cytometric method relative to control; type: functional; summary of the method: as §1
[15] = tested on: NCI-H1975; assay: Induction of apoptosis in human NCI-H1975 cells harboring EGFR T790M/L858R double mutant assessed as necrotic cells at 8 uM after 72 hrs by annexin V/FITC staining-based flow cytometric method relative to control; type: functional; summary of the method: as §1
[16] = tested on: NCI-H1975; assay: Induction of apoptosis in human NCI-H1975 cells harboring EGFR T790M/L858R double mutant assessed as late apoptotic cells at 8 uM after 72 hrs by annexin V/FITC staining-based flow cytometric method relative to control; type: functional; summary of the method: as §1
[17] = tested on: NCI-H1975; assay: Induction of apoptosis in human NCI-H1975 cells harboring EGFR T790M/L858R double mutant assessed as late apoptotic cells at 4 uM after 72 hrs by annexin V/FITC staining-based flow cytometric method relative to control; type: functional; summary of the method: as §1
[18] = tested on: NCI-H1975; assay: Induction of apoptosis in human NCI-H1975 cells harboring EGFR T790M/L858R double mutant assessed as necrotic cells at 4 uM after 72 hrs by annexin V/FITC staining-based flow cytometric method relative to control; type: functional; summary of the method: as §1
[19] = tested on: NCI-H1975; assay: Induction of apoptosis in human NCI-H1975 cells harboring EGFR T790M/L858R double mutant assessed as early apoptotic cells at 1 uM after 72 hrs by annexin V/FITC staining-based flow cytometric method relative to control; type: functional; summary of the method: as §1
[20] = tested on: NCI-H1975; assay: Induction of apoptosis in human NCI-H1975 cells harboring EGFR T790M/L858R double mutant assessed as viable cells at 4 uM after 72 hrs by annexin V/FITC staining-based flow cytometric method relative to control; type: functional; conditions: NCI-H1975, 72 h, read-out: Activity; summary of the method: as §1
[21] = tested on: NCI-H1975; assay: Induction of apoptosis in human NCI-H1975 cells harboring EGFR T790M/L858R double mutant assessed as early apoptotic cells at 4 uM after 72 hrs by annexin V/FITC staining-based flow cytometric method relative to control; type: functional; summary of the method: as §1

Row | SMILES | Ratio IC50 [1] | pIC50 [2] | pIC50 [3] | pIC50 [4] | pIC50 [6] | pIC50 [7] | pIC50 [8] | pIC50 [5] | further results
1 | C=CC(=O)Nc1cccc(Nc2nc(Nc3ccc(/C=C/c4ccc(C)cc4C)cc3)ncc2F)c1 | 45 to 177 | 5.51 | 8.09 | 5.15 | < 4.70 | 5.88 | 6.41 | 4.98 | 
2 | C=CC(=O)Nc1cccc(Nc2nc(Nc3ccc(/C=C/c4ccc(C)cc4C)cc3)ncc2Cl)c1 | 45 to 177 | 5.50 | 8.17 | 5.36 | 5.01 | 5.31 | 6.00 | 4.80 | 
3 | C=CC(=O)Nc1cccc(Nc2nc(Nc3ccc(/C=C/c4cc(C)cc(C)c4)cc3)ncc2Cl)c1 | 45 to 177 | 5.25 | 7.58 | 5.63 | 5.40 | 5.25 | 6.22 | 4.77 | 
4 | C=CC(=O)Nc1cccc(Nc2nc(Nc3ccc(/C=C/c4cc(C)cc(C)c4)cc3)ncc2F)c1 | 45 to 177 | 4.98 | 7.96 | 5.54 | 5.68 | 4.89 | 6.27 | 4.65 | viability at 8 µM [9]: 7%; viability at 1 µM [10]: 55.9%; Activity [11]: Dose-dependent effect; Activity [12]: 3.7%; Activity [13]: 3.7%; Activity [14]: 22.7%; Activity [15]: 13.2%; Activity [16]: 76.1%; Activity [17]: 25.8%; Activity [18]: 1.4%; Activity [19]: 17.7%; viability at 4 µM [20]: 45.7%; Activity [21]: 27.1%
5 | C=CC(=O)Nc1cccc(Nc2nc(Nc3ccc(/C=C/c4cc(Cl)cc(Cl)c4)cc3)ncc2Cl)c1 | 45 to 177 | 5.18 | 7.95 | 5.16 | 5.04 | 4.80 | 5.98 | 4.45 | 
6 | C=CC(=O)Nc1cccc(Oc2nc(Nc3ccc(/C=C/c4cc(C)cc(C)c4)cc3)ncc2Cl)c1 | 45 to 177 | 5.33 | 7.65 | 4.86 | 4.93 | 4.97 | 7.06 | 5.22 | 

These reach a higher pIC50 [2]. Values come first.

Row | Ratio IC50 [1] | pIC50 [2] | pIC50 [3] | pIC50 [4] | pIC50 [6] | pIC50 [7] | pIC50 [8] | SMILES | pIC50 [5] | further results
7 |  | 5.75 |  | 6.86 | 7.51 | 5.49 |  | C=CC(=O)Nc1cccc(Nc2nc(Nc3ccc(N4CCN(C(C)=O)CC4)cc3OC)ncc2C(F)(F)F)c1 [ROCILETINIB] | 4.62 | 
8 | 45 to 177 | 5.75 | 7.80 | 5.42 | 5.48 | 5.16 | 6.67 | C=CC(=O)Nc1cccc(Nc2nc(Nc3ccc(/C=C/c4cc(OC)cc(OC)c4)cc3)ncc2Cl)c1 | 5.04 | 
9 | 45 to 177 | 5.89 | 7.85 | 5.16 | 4.97 | 5.15 | 6.41 | C=CC(=O)Nc1cccc(Nc2nc(Nc3ccc(/C=C/c4cc(Cl)cc(Cl)c4)cc3)ncc2F)c1 | 5.27 | 
